Measured values published in ChEMBL document CHEMBL1154792, “chi-Conopeptide pharmacophore development: toward a novel class of norepinephrine transporter inhibitor (Xen2174) for pain” (J Med Chem, 2009).

Species on record: Rattus norvegicus
Assay: Toxicity in CCI rat pain model assessed as side effects
Type: organism-based
Conditions: in vivo
Summary of the method: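 Rats with unilateral sciatic chronic constriction injury received a single intrathecal bolus via an implanted cannula 14 days after surgery, with morphine and vehicle as comparators. Compound-related behavioural observations were recorded alongside von Frey paw-withdrawal testing. Three animals per analogue.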

Compound: CC(C)C[C@@H]1NC(=O)[C@H](CCCCN)NC(=O)[C@H](Cc2ccc(O)cc2)NC(=O)CNC(=O)[C@@H]2CSSC[C@H](NC1=O)C(=O)N[C@@H](Cc1cnc[nH]1)C(=O)N1CC[C@H](O)[C@H]1C(=O)N[C@H](C(=O)O)CSSC[C@H](NC(=O)[C@@H](NC(=O)CNC(=O)[C@@H](N)CC(N)=O)C(C)C)C(=O)N2
- Activity: Toxic
